Test results: ChEMBL document CHEMBL1671845, “Inhibitors of HCV NS5A: From Iminothiazolidinones to Symmetrical Stilbenes” (ACS Med Chem Lett, 2011)
pEC50: −log10 of the molar value.

Tests used:
Hepatitis C virus = test: Antiviral activity against HCV1b infected in human HuH7 cells assessed as inhibition of viral replication after 72 hrs by FRET assay; assay type: functional, organism-based, Hepacivirus hominis; details: genotype 1b, Huh-7, 72 h
Method in brief: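 Dual-replicon screen pairing an HCV genotype 1b replicon with a bovine viral diarrhea virus replicon, run in high-throughput mode. Results are reported as EC50.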

[1] = Chemical stability of the compound in DMSO assessed as conversion of (2S)-N-(4-(3-(3-Fluorophenyl)-1-(furan-2-ylmethyl)-4-hydroxy-5-oxo-2- thioxoimidazolidin-4-yl)phenyl)-2-(2-phenylacetamido)propanamide by HPLC analysis; assay type: physicochemical
[2] = Chemical stability of the compound in DMSO assessed as conversion of (2S)-1-(4-(3-(3-fluorophenyl)-1-(furan-2-ylmethyl)-4-hydroxy-5-oxo-2-thioxoimidazolidin- 4-yl)phenylamino)-1-oxopropan-2-ylcarbamate after 18 hrs by HPLC analysis; assay type: physicochemical
[3] = Cytotoxicity against human HuH7 cells; assay type: cell-based, Huh-7

| Compound | pEC50 (Hepatitis C virus) | also measured |
| --- | --- | --- |
| O=C(N[C@@H](Cc1ccccc1)C(=O)Nc1ccc(C2S/C(=N\c3cccc(F)c3)N(Cc3ccco3)C2=O)cc1)OCc1ccccc1 (stereo partly drawn) | < 4.30 | – |
| O=C(CNC(=O)OCc1ccccc1)Nc1ccc(C2S/C(=N\c3cccc(F)c3)N(Cc3ccco3)C2=O)cc1 (stereo not drawn) | 5.30 | – |
| O=C(Nc1ccc(/C=C/c2ccc(NC(=O)[C@H]3CCCN3C(=O)Cc3ccccc3)cc2)cc1)[C@H]1CCCN1C(=O)Cc1ccccc1 | < 5.00 | – |
| C[C@@H](NC(=O)OCc1ccccc1)C(=O)Nc1ccc(C2S/C(=N\c3cccc(F)c3)N(Cc3ccco3)C2=O)cc1 (stereo partly drawn) | 4.02 | – |
| O=C(Nc1ccc(/C=C/c2ccc(NC(=O)[C@H]3CCCN3C(=O)OCc3ccccc3)cc2)cc1)[C@H]1CCCN1C(=O)OCc1ccccc1 | < 5.00 | – |
| C[C@H](NC(=O)OCc1ccccc1)C(=O)Nc1ccc(C2S/C(=N\c3ccc(C(F)(F)F)c(F)c3)N(Cc3ccco3)C2=O)cc1 (stereo partly drawn) | 5.60 | – |
| O=C(Nc1ccc(C2S/C(=N\c3ccc(C(F)(F)F)c(F)c3)N(Cc3ccco3)C2=O)cc1)[C@@H]1CCCN1C(=O)OCc1ccccc1 (stereo partly drawn) | 5.66 | – |
| C[C@H](NC(=O)c1ccccc1)C(=O)Nc1ccc(C2S/C(=N\c3cccc(F)c3)N(Cc3ccco3)C2=O)cc1 (stereo partly drawn) | 5.72 | – |
| C[C@H](NC(=O)CCc1ccccc1)C(=O)Nc1ccc(C2S/C(=N\c3cccc(F)c3)N(Cc3ccco3)C2=O)cc1 (stereo partly drawn) | 5.51 | – |
| CC(C)(C)OC[C@H](NC(=O)OCc1ccccc1)C(=O)Nc1ccc(C2S/C(=N\c3cccc(F)c3)N(Cc3ccco3)C2=O)cc1 (stereo partly drawn) | < 4.30 | – |
| O=C(Nc1ccc(C2S/C(=N\c3cccc(F)c3)N(Cc3ccco3)C2=O)cc1)OCc1ccccc1 (stereo not drawn) | 3.82 | – |
| CC(OCc1ccccc1)C(=O)Nc1ccc(C2S/C(=N\c3cccc(F)c3)N(Cc3ccco3)C2=O)cc1 (stereo not drawn) | 3.88 | – |
| O=C(Nc1ccc(C2S/C(=N\c3cccc(F)c3)N(Cc3ccco3)C2=O)cc1)[C@@H]1CCCN1C(=O)CCc1ccccc1 (stereo partly drawn) | 5.29 | – |
| COC(=O)CCCC(=O)Nc1ccc(C2S/C(=N\c3cccc(F)c3)N(Cc3ccco3)C2=O)cc1 (stereo not drawn) | 3.82 | – |
| CC[C@@H](C)[C@H](NC(=O)OCc1ccccc1)C(=O)Nc1ccc(C2S/C(=N\c3cccc(F)c3)N(Cc3ccco3)C2=O)cc1 (stereo partly drawn) | 5.22 | – |
| O=C(Nc1ccc(C2S/C(=N\c3cccc(F)c3)N(Cc3ccco3)C2=O)cc1)[C@@H]1CCCN1C(=O)c1ccccc1 (stereo partly drawn) | 5.10 | – |
| C[C@H](NC(=O)OCc1ccccc1)C(=O)Nc1ccc(C2S/C(=N\c3ccc(C(F)(F)F)cc3)N(Cc3ccco3)C2=O)cc1 (stereo partly drawn) | 5.66 | – |
| O=C(N[C@@H](CSCc1ccccc1)C(=O)Nc1ccc(C2S/C(=N\c3cccc(F)c3)N(Cc3ccco3)C2=O)cc1)OCc1ccccc1 (stereo partly drawn) | < 4.30 | – |
| O=C(Nc1ccc(C2S/C(=N\c3cccc(F)c3)N(Cc3ccco3)C2=O)cc1)[C@H]1CCCN1C(=O)OCc1ccccc1 (stereo partly drawn) | 5.19 | – |
| CCc1ccc(/N=C2\SC(c3ccc(NC(=O)[C@@H]4CCCN4C(=O)OCc4ccccc4)cc3)C(=O)N2Cc2ccco2)cc1 (stereo partly drawn) | 5.74 | – |
| C[C@H](NC(=O)OCc1ccccc1)C(=O)Nc1ccc(C2S/C(=N\c3cccc(F)c3)N(Cc3ccco3)C2=O)cc1 (stereo partly drawn) | 6.24 | CC50 [3]: > 100000 nM; Stability [1]: Unstable; Stability [2]: Unstable |
| O=C(COCc1ccccc1)Nc1ccc(C2S/C(=N\c3cccc(F)c3)N(Cc3ccco3)C2=O)cc1 (stereo not drawn) | 4.21 | – |
| O=C(CCc1ccccc1)Nc1ccc(C2S/C(=N\c3cccc(F)c3)N(Cc3ccco3)C2=O)cc1 (stereo not drawn) | 4.12 | – |

The remaining compounds from weak to strong by pEC50 (Hepatitis C virus), led by results:

| pEC50 (Hepatitis C virus) | Compound | also measured |
| --- | --- | --- |
| 5.82 | CCc1ccc(/N=C2\SC(c3ccc(NC(=O)[C@H](C)NC(=O)OCc4ccccc4)cc3)C(=O)N2Cc2ccco2)cc1 (stereo partly drawn) | – |
| 5.93 | O=C(Nc1ccc(C2S/C(=N\c3ccc(Cl)cc3)N(Cc3ccco3)C2=O)cc1)[C@@H]1CCCN1C(=O)OCc1ccccc1 (stereo partly drawn) | – |
| 6.01 | O=C(Nc1ccc(C2S/C(=N\c3ccc(C(F)(F)F)cc3)N(Cc3ccco3)C2=O)cc1)[C@@H]1CCCN1C(=O)OCc1ccccc1 (stereo partly drawn) | – |
| 6.19 | C[C@H](NC(=O)OCc1ccccc1)C(=O)Nc1ccc(C2S/C(=N\c3cccc(F)c3)N(CC3CCCO3)C2=O)cc1 (stereo partly drawn) | – |
| 6.22 | O=C(Nc1ccc(C2S/C(=N\c3cccc(F)c3)N(Cc3ccc(F)c(F)c3F)C2=O)cc1)[C@@H]1CCCN1C(=O)OCc1ccccc1 (stereo partly drawn) | – |
| 6.26 | C[C@H](NC(=O)OCc1ccccc1)C(=O)Nc1ccc(C2S/C(=N\c3cccc(F)c3)N(Cc3ccc(F)c(F)c3F)C2=O)cc1 (stereo partly drawn) | – |
| 6.29 | C[C@H](NC(=O)OCc1ccccc1)C(=O)Nc1ccc(C2S/C(=N\c3ccc(Cl)cc3)N(Cc3ccco3)C2=O)cc1 (stereo partly drawn) | – |
| 6.96 | O=C(Nc1ccc(C2S/C(=N\c3cccc(F)c3)N(Cc3ccco3)C2=O)cc1)[C@@H]1CCCN1C(=O)OCc1ccccc1 (stereo partly drawn) | – |
| 7.07 | N#Cc1ccc(/N=C2\SC(c3ccc(NC(=O)[C@@H]4CCCN4C(=O)OCc4ccccc4)cc3)C(=O)N2Cc2ccco2)cc1 (stereo partly drawn) | – |
| 7.42 | O=C(Nc1ccc(C2S/C(=N\c3cccc(F)c3)N(Cc3cnccn3)C2=O)cc1)[C@@H]1CCCN1C(=O)OCc1ccccc1 (stereo partly drawn) | – |
| 7.43 | C[C@H](NC(=O)OCc1ccccc1)C(=O)Nc1ccc(C2S/C(=N\c3ccc(C#N)cc3)N(Cc3ccco3)C2=O)cc1 (stereo partly drawn) | – |
| 7.46 | C[C@H](NC(=O)OCc1ccccc1)C(=O)Nc1ccc(C2S/C(=N\c3cccc(F)c3)N(Cc3ccccn3)C2=O)cc1 (stereo partly drawn) | – |
| 7.59 | C[C@H](NC(=O)OCc1ccccc1)C(=O)Nc1ccc(C2S/C(=N\c3cccc(F)c3)N(Cc3cccnc3)C2=O)cc1 (stereo partly drawn) | – |
| 7.60 | C[C@H](NC(=O)OCc1ccccc1)C(=O)Nc1ccc(C2S/C(=N\c3cccc(F)c3)N(Cc3cnccn3)C2=O)cc1 (stereo partly drawn) | – |
| 7.64 | O=C(Nc1ccc(C2S/C(=N\c3cccc(F)c3)N(Cc3ccco3)C2=O)cc1)[C@@H]1CCCN1C(=O)Cc1ccccc1 (stereo partly drawn) | – |
| 7.70 | C[C@H](NC(=O)OCc1ccccc1)C(=O)Nc1ccc(C2S/C(=N\c3cccc4ncccc34)N(Cc3ccco3)C2=O)cc1 (stereo partly drawn) | – |
| 7.70 | O=C(Nc1ccc(C2S/C(=N\c3ccc(N4CCOCC4)cc3)N(Cc3ccco3)C2=O)cc1)[C@@H]1CCCN1C(=O)OCc1ccccc1 (stereo partly drawn) | – |
| 7.82 | C[C@H](NC(=O)OCc1ccccc1)C(=O)Nc1ccc(C2S/C(=N\c3ccc(N4CCOCC4)cc3)N(Cc3ccco3)C2=O)cc1 (stereo partly drawn) | – |
| 8.00 | O=C(Nc1ccc(/C=C/c2ccc(NC(=O)[C@@H]3CCCN3C(=O)OCc3ccccc3)cc2)cc1)[C@@H]1CCCN1C(=O)OCc1ccccc1 | – |
| 8.00 | C[C@H](NC(=O)OCc1ccccc1)C(=O)Nc1ccc(C2S/C(=N\c3cccc4c3OCCO4)N(Cc3ccco3)C2=O)cc1 (stereo partly drawn) | – |
| 8.00 | O=C(Nc1ccc(C2S/C(=N\c3cccc4ncccc34)N(Cc3ccco3)C2=O)cc1)[C@@H]1CCCN1C(=O)OCc1ccccc1 (stereo partly drawn) | – |
| 8.05 | O=C(Nc1ccc(C2S/C(=N\c3cccc4c3OCCO4)N(Cc3ccco3)C2=O)cc1)[C@@H]1CCCN1C(=O)OCc1ccccc1 (stereo partly drawn) | – |
| 8.22 | C[C@H](NC(=O)Cc1ccccc1)C(=O)Nc1ccc(C2S/C(=N\c3cccc(F)c3)N(Cc3ccco3)C2=O)cc1 (stereo partly drawn) | Stability [1]: Unstable; Stability [2]: Unstable |
| 8.70 | O=C(Nc1ccc(C2S/C(=N\c3cccc(F)c3)N(Cc3ccccn3)C2=O)cc1)[C@@H]1CCCN1C(=O)OCc1ccccc1 (stereo partly drawn) | – |
| 10.07 | O=C(Nc1ccc(/C=C/c2ccc(NC(=O)[C@@H]3CCCN3C(=O)Cc3ccccc3)cc2)cc1)[C@@H]1CCCN1C(=O)Cc1ccccc1 | – |
